Yeast lifespan up = yeast lifespan extension; S. cerevisiae growth with nicotinamide, OD615; deaD strain in restrictive glucose medium; inhibition of the nicotinamide effect, % at 10 µM; 130,000 tested, 0.68% active;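 active = inhibition above a set limit, placed 3 SD over the median of all compounds, cut at about 26% in these data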;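 also: 0% = nicotinamide-treated wells and 100% = cells grown without nicotinamide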
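Assay system: engineered S. cerevisiae DeaD replicative-lifespan strain, galactose-grown log-phase cells; medium: restrictive CSMM-D dextrose medium; also added: nicotinamide, 1.5 mM, co-present with compound; schedule: 48 h compound exposure at 30 °C, humidified; detection: absorbance at 615 nm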
WT yeast gro inh = growth inhibition of WT yeast, mitochondrial fusion screen; mitochondrial fusion phenotypic screen, WT strain; inhibition, % at 10 µM; 190,000 tested, 2.1% active; AID 1362; in the data active = inhibition above about 58%; tested in S. cerevisiae
RAM network inh = inhibitors of the yeast RAM network | S. cerevisiae dse1pr::URA3 reporter, 5-FOA growth OD615, 2 d; analog-sensitive cbk1-as2 kinase mutant strain | inhibition, % at 50 µM | 190,000 tested, 1.8% active | AID 868;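 active = inhibition above a set limit, 3 SD over mean compound inhibition, cut at about 8.4% in these data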;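 also: 0% = DMSO-only wells with no growth and 100% = 10 µM 1-NA-PP1 full growth; inhibition rescues growth on 5-FOA so higher OD means more RAM inhibition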
BB579 growth dn = yeast BB579 growth reduction in restrictive medium | S. cerevisiae BB579 growth, OD615, 48 h | 140,000 tested, 0.51% active | inhibition, % at 10 µM;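 active = inhibition above a set limit, 3 SD over the mean compound inhibition, cut at about 44% in these data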
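Detection: OD615 turbidity measurement; Material: Saccharomyces cerevisiae DeaD strain BB579, replicative lifespan model yeast; Timing: 48 h exposure, 30 °C; Doses: single 10 µM dose; Medium: CSMM-D restrictive synthetic medium containing dextrose (glucose); Controls: amphotericin B at 10 µg/mL as positive control.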
Starred values were filed as active, the others as inactive. The list is not random: actives were taken first. Their share in the collection is about 4.3%.

`Cc1ccc(NC(=O)CSc2nc(=O)cc(N)n2CCc2ccccc2)cc1` gave WT yeast gro inh 8.8 and RAM network inh 0.0.
`O=C(c1cccc(F)c1)N1CCC(c2nc3ccccc3s2)CC1` gave WT yeast gro inh 8.8 and RAM network inh 1.2.
`CC1CCCCN1c1nnc(NC(=O)c2cc(-c3ccc(Br)cc3)on2)s1` (centres undefined) gave Yeast lifespan up -11.0, WT yeast gro inh 68.2*, RAM network inh 3.0 and BB579 growth dn -29.6.
`CCc1ccc(C(C)NC(=O)/C(C#N)=C\c2cn[nH]c2-c2ccccc2)cc1` (centres undefined) gave Yeast lifespan up -13.3, WT yeast gro inh 59.0*, RAM network inh 6.1 and BB579 growth dn -21.6.
For COc1ccc(NS(=O)(=O)c2cccc(NC(=O)c3cnccn3)c2)cc1Br the results were WT yeast gro inh 13.6 and RAM network inh -1.1.
COc1ccc(C2C=C(C34CC5CC(CC(C5)C3)C4)NC(=S)N2)cc1 (centres undefined) was read as Yeast lifespan up 3.2, WT yeast gro inh 69.8*, RAM network inh 1.1 and BB579 growth dn -11.1.
For CC(/C=C1\SC(=S)N(NC(=O)c2ccc(O)cc2)C1=O)=C\c1ccccc1 the results were Yeast lifespan up -6.6, WT yeast gro inh 89.9*, RAM network inh 3.2 and BB579 growth dn -45.8.
Screening O=c1/c(=C/c2cccc3ccccc23)sc2ncnn12 returned Yeast lifespan up 29.0*, WT yeast gro inh 8.3, RAM network inh 3.0 and BB579 growth dn -20.2.
`COc1cc(/C=C2\SC(=O)N(c3ccccc3Cl)C2=O)cc([N+](=O)[O-])c1O` gave WT yeast gro inh 83.4* and RAM network inh 0.6.
`C=CCNC(=O)COc1ccc(Br)cc1Cl` gave Yeast lifespan up -6.8, WT yeast gro inh 1.2, RAM network inh -0.2 and BB579 growth dn -10.3.
For O=C1CC(=O)N(c2ccccc2)N1c1ccccc1 the results were Yeast lifespan up 28.0*, WT yeast gro inh -7.8, RAM network inh 1.7 and BB579 growth dn -13.9.
For Cc1cccc(CN2CCN(C(c3ccccc3)c3ccc(Cl)cc3)CC2)c1 (centres undefined) the results were Yeast lifespan up 1.9, WT yeast gro inh 65.8*, RAM network inh -1.4 and BB579 growth dn 1.4.
`COc1ccc([N+](=O)[O-])cc1NC(=O)C(C)Sc1ccc(C)cc1` (centres undefined) gave Yeast lifespan up -6.3, WT yeast gro inh 4.4, RAM network inh 9.2* and BB579 growth dn 0.8.
CC(C)(C)n1nnnc1C(c1ccc(Cl)cc1)N(Cc1cccnc1)Cc1ccco1 (centres undefined) was read as WT yeast gro inh 68.2*, RAM network inh 1.5 and BB579 growth dn -11.9.
Screening CCOC(=O)C1=CN(Cc2ccc(OC)cc2)C=C(C(=O)OCC)C1c1cccs1 returned WT yeast gro inh 31.9 and RAM network inh 10.2*.
For O=C(O)c1ccc(/C=C2\SC(=Nc3ccccc3)N(c3ccccc3)C2=O)cc1 the results were WT yeast gro inh -12.5 and RAM network inh 6.0.
Cc1ccc(Cn2c(C(=O)O)cc3sccc32)cc1 was read as Yeast lifespan up 26.3*, WT yeast gro inh -9.0, RAM network inh 7.3 and BB579 growth dn -33.8.
Screening c1ccc(-n2c(-c3ccco3)nnc2-c2ccco2)cc1 returned Yeast lifespan up -9.4, WT yeast gro inh -15.1, RAM network inh -0.2 and BB579 growth dn 47.5*.
For Cc1ccc(Nc2nc(-c3cccs3)cs2)nc1 the results were WT yeast gro inh 69.5* and RAM network inh 0.1.
For Nc1ccc(N2CCCCC2)cc1N1CCCCC1 the results were Yeast lifespan up -1.0, WT yeast gro inh 71.7*, RAM network inh -0.1 and BB579 growth dn 21.1.
Screening COc1ccc(NC(=S)NCCc2ccc(Cl)cc2)c(OC)c1 returned Yeast lifespan up -6.0, WT yeast gro inh 66.6*, RAM network inh 0.4 and BB579 growth dn -27.9.
Screening O=C(Nc1ccc(N2CCOCC2)cc1)C1CC(=O)N(c2ccc(F)cc2)C1 (centres undefined) returned WT yeast gro inh -12.7 and RAM network inh -0.5.
Screening CCCn1c(C)cc(C(=O)COc2ccc(C)nc2[N+](=O)[O-])c1C returned Yeast lifespan up -4.1, WT yeast gro inh -2.7, RAM network inh 0.4 and BB579 growth dn -28.4.
CC(C)=C1C2CCC1C1C(=O)N(c3nc(-c4ccccc4)c(C)s3)C(=O)C21 (centres undefined) was read as Yeast lifespan up 8.8, WT yeast gro inh 58.8*, RAM network inh 6.3 and BB579 growth dn -17.2.
Screening O=C(OCc1nc2ccccc2s1)C1CCN(S(=O)(=O)c2cccs2)CC1 returned Yeast lifespan up -0.3, WT yeast gro inh 2.7, RAM network inh 9.9* and BB579 growth dn -31.2.
`COC(=O)c1cc2ccccc2c(-c2c(OC)c(C(=O)OC)cc3ccccc23)c1OC` gave Yeast lifespan up 18.2, WT yeast gro inh 72.3*, RAM network inh 6.1 and BB579 growth dn -49.8.
For Cc1ccc(O)c(C(=O)c2cnc3c(c2)c(-c2ccc(F)cc2)c(C#N)c(=O)n3C)c1 the results were WT yeast gro inh 29.9 and RAM network inh 5.7.
Cc1onc(-c2ccccc2Cl)c1C(=O)Nc1cccc(-c2cn3cccnc3n2)c1 was read as Yeast lifespan up -3.9, RAM network inh 9.0* and BB579 growth dn -43.9.
Screening CC(C)CNC(=O)c1cccc(NC(=O)CSc2ccc(Cl)cc2)c1 returned Yeast lifespan up 9.6, WT yeast gro inh 7.8, RAM network inh 9.8* and BB579 growth dn -45.6.
For O=C(CSc1nc2cc(Cl)ccc2o1)NCCc1ccccc1 the results were Yeast lifespan up -11.0, WT yeast gro inh 68.1*, RAM network inh 1.7 and BB579 growth dn -33.8.
CN(C)C(=O)C(=O)c1cccn1-c1cccc(Cl)c1C#N was read as WT yeast gro inh -13.5 and RAM network inh -0.4.
Screening Cc1ccc(-c2nnc(SCC(=O)N/N=C/c3ccc(C)s3)n2-c2ccccc2)cc1 returned Yeast lifespan up -4.7, WT yeast gro inh -1.8, RAM network inh 0.0 and BB579 growth dn -5.5.
`O=C(Cc1ccccc1Cl)N1CCN(c2ncccn2)CC1` gave WT yeast gro inh -5.2 and RAM network inh -0.8.
For CCN1CCN(C(=S)c2ccc(-c3ccccc3)cc2)CC1 the results were WT yeast gro inh 7.8 and RAM network inh -0.2.
Screening CCN(Cc1ccccc1)C(=O)c1ccc(CNS(=O)(=O)c2ccc(C)cc2)cc1 returned Yeast lifespan up 8.8, WT yeast gro inh 8.6, RAM network inh 10.9* and BB579 growth dn -27.3.
S=C(NCc1ccco1)Nc1cc(-c2ccccc2)[nH]n1 was read as WT yeast gro inh 64.2* and RAM network inh 0.3.
Screening OCc1ccccc1N=c1ssnc1Cl returned Yeast lifespan up -6.2, WT yeast gro inh 3.0, RAM network inh 3.1 and BB579 growth dn 16.3.
`CN1CCN(c2cc(-c3ccccc3)nc3cc(-c4ccc(F)cc4)nn23)CC1` gave Yeast lifespan up -8.2, WT yeast gro inh 83.7*, RAM network inh 2.4 and BB579 growth dn -47.0.

Screening results from PubChem.
